Experimental findings from ChEMBL document CHEMBL1667766, “Synthesis of elastin based peptides conjugated to benzisoxazole as a new class of potent antimicrobials--A novel approach to enhance biocompatibility” (2011) are described below.

As usually defined, the MIC is the least concentration at which growth counts as inhibited.

Common to all, as to format: functional
The subject of test [1] is Aspergillus flavus. As to the kind of experiment: Antifungal activity against Aspergillus flavus after 72 hrs by microdilution method.
For test [2], the system named is Fusarium oxysporum. As to the kind of experiment: Antifungal activity against Fusarium oxysporum after 24 hrs by agar well diffusion method. The essentials:
(§1)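 Fungi subcultured in 25 mL nutrient broth for one day to give inoculum, then spread on solidified Sabouraud agar. Wells punched with a 6 mm cork borer and filled with 0.1 mL test solution in DMSO, prepared from a 1 mg/mL stock. Bavistin as reference, DMSO as negative control. Read-out is inhibition zone diameter (mm).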
In general terms: A growth-free zone around the sample is the usual read-out of agar diffusion tests.

Test [3] relates to Aspergillus niger. As to the kind of experiment: Antifungal activity against Aspergillus niger after 24 hrs by agar well diffusion method. Put shortly:
as §1

Test [4] concerns Klebsiella pneumoniae. As to the kind of experiment: Antimicrobial activity against Klebsiella pneumoniae after 72 hrs by microdilution method. (In general: Dilution methods test growth across graded concentrations, often in twofold steps.)
For test [5], the system named is Klebsiella pneumoniae. As to the kind of experiment: Antimicrobial activity against Klebsiella pneumoniae after 24 hrs by agar well diffusion method. The essentials: (§2)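 Bacteria grown in nutrient broth at 37 °C for 24 h, subcultured in 25 mL broth at room temperature, then spread on nutrient agar. Wells (6 mm cork borer) filled with 0.1 mL test solution in DMSO, prepared from a 1 mg/mL stock. Amoxicillin as reference, DMSO as negative control. Plates kept 24 h at 37 °C; inhibition zone measured in mm.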

Test [6] relates to Fusarium oxysporum. As to the kind of experiment: Antifungal activity against Fusarium oxysporum after 72 hrs by microdilution method.
Test [7] has as its system Aspergillus flavus. As to the kind of experiment: Antifungal activity against Aspergillus flavus after 24 hrs by agar well diffusion method. Put shortly:
as §1

Test [8] relates to Staphylococcus. As to the kind of experiment: Antimicrobial activity against coagulase positive Staphylococcus after 72 hrs by microdilution method.
The subject of test [9] is Xanthomonas oryzae. As to the kind of experiment: Antimicrobial activity against Xanthomonas oryzae after 24 hrs by agar well diffusion method.
Test [10] relates to Escherichia coli. As to the kind of experiment: Antimicrobial activity against Escherichia coli after 24 hrs by agar well diffusion method. The essentials:
as §2

For test [11], the system named is Aspergillus niger. As to the kind of experiment: Antifungal activity against Aspergillus niger after 72 hrs by microdilution method.
The subject of test [12] is Staphylococcus. As to the kind of experiment: Antimicrobial activity against coagulase positive Staphylococcus after 24 hrs by agar well diffusion method. The essentials: as §2
Test [13] has as its system Escherichia coli. As to the kind of experiment: Antimicrobial activity against Escherichia coli after 72 hrs by microdilution method.
Test [14] has as its system Xanthomonas oryzae. As to the kind of experiment: Antimicrobial activity against Xanthomonas oryzae after 72 hrs by microdilution method.

*1 amine or outer side, *2 acyl side, *3 side chain or, on linkers, in order; H or OH if unused. Where a SMILES comes first, the peptide text is derived from it. [ ]: non-standard residue; d: D form. The star is where a group is joined. X2 = CC(C)[C@H](N[*:1])C(=O)NC(=O)[*:2]; X1 = Fc1ccc2c(C3CCN(*)CC3)noc2c1

In the case of `CC(C)[C@H](NC(=O)CNC(=O)[C@@H]1CCCN1C(=O)[C@H](Cc1ccccc1)NC(=O)CNC(=O)[C@H](CCC(=O)O)NC(=O)CN)C(=O)NCC(=O)N[C@H](C(=O)N1CCC[C@H]1C(=O)NCC(=O)N[C@H](C(=O)NCC(=O)N[C@H](C(=O)N1CCC[C@H]1C(=O)NCC(=O)N[C@H](C(=O)NCC(=O)N[C@H](C(=O)N1CCC[C@H]1C(=O)NCC(=O)N[C@@H](Cc1ccccc1)C(=O)NCC(=O)N[C@@H](Cc1ccccc1)C(=O)N1CCC[C@H]1C(=O)NCC(=O)N[C@@H](Cc1ccccc1)C(=O)NCC(=O)N[C@@H](Cc1ccccc1)C(=O)N1CCC[C@H]1C(=O)N1CCC(c2noc3cc(F)ccc23)CC1)C(C)C)C(C)C)C(C)C)C(C)C)C(C)C.O=C(O)C(F)(F)F` (H-GEGFPGVGVPGVGVPGVGVPGFGFPGFGFP-X1), the MIC worked out at 3 µg/mL in [1]; 9 µg/mL in [4]; 4 µg/mL in test [6]; 11 µg/mL in test [8]; 3 µg/mL in [11]; 10 µg/mL in test [13]. The compound also displayed an MIC in test [14] of 9 µg/mL. Also, the “inhibition zone (IZ)” value in test [2] is 31 mm; in test [3] it was 36 mm; in [5] it was 17 mm; in test [7] it was 32 mm; in [9], 18 mm; in [10], 15 mm. Besides, the “inhibition zone (IZ)” value in test [12] worked out at 20 mm.

Turning to `CC(C)[C@H](NC(=O)CNC(=O)[C@@H]1CCCN1C(=O)[C@H](Cc1ccccc1)NC(=O)CNC(=O)[C@H](Cc1ccccc1)NC(=O)CNC(=O)[C@@H]1CCCN1C(=O)[C@H](Cc1ccccc1)NC(=O)CNC(=O)[C@@H](NC(=O)CNC(=O)[C@@H]1CCCN1C(=O)[C@@H](NC(=O)NC(=O)[C@@H](NC(=O)CNC(=O)[C@@H]1CCCN1C(=O)[C@H](Cc1ccccc1)NC(=O)CNC(=O)[C@H](CCC(=O)O)NC(=O)CN)C(C)C)C(C)C)C(C)C)C(=O)NCC(=O)N[C@H](C(=O)N1CCC[C@H]1C(=O)NCC(=O)N[C@H](C(=O)NCC(=O)N[C@@H](Cc1ccccc1)C(=O)N1CCC[C@H]1C(=O)N1CCC(c2noc3cc(F)ccc23)CC1)C(C)C)C(C)C.O=C(O)C(F)(F)F` (H-GEGFPG[X2]VPGVGFPGFGFPGVGVPGVGFP-X1), the MIC in [1] was 4 µg/mL; in [4], 10 µg/mL; in test [6], 5 µg/mL; in [8], 13 µg/mL; in test [11], 4 µg/mL; in test [13], 12 µg/mL. Besides, inhibition of growth in test [14] (MIC) required 10 µg/mL. For the same compound, the “inhibition zone (IZ)” value was 28 mm in test [2]; 34 mm in test [3]; 11 mm in test [5]; 28 mm in [7]; 14 mm in [9]; 12 mm in test [10]. Further, in test [12], the “inhibition zone (IZ)” value came out at 16 mm.

Turning to `NCC(=O)N[C@@H](Cc1ccccc1)C(=O)NCC(=O)N[C@@H](Cc1ccccc1)C(=O)N1CCC[C@H]1C(=O)N1CCC(c2noc3cc(F)ccc23)CC1.O=C(O)C(F)(F)F` (H-GFGFP-X1), the minimum inhibitory concentration (MIC) in test [1] is 8 µg/mL; in [4] it was 6 µg/mL; in [6] it was 8 µg/mL; in [8], 8 µg/mL; in test [11] it was 6 µg/mL; in [13] it was 8 µg/mL. The same compound displayed a minimal inhibitory concentration (MIC) in [14] of 9 µg/mL. Further, the “inhibition zone (IZ)” value in test [2] was 23 mm; in test [3], 29 mm; in [5] it was 18 mm; in test [7], 21 mm; in test [9] it was 20 mm; in test [10], 25 mm. In test [12], the “inhibition zone (IZ)” value stood at 18 mm.
